“And” between values parts separate entries of the source, which are not always exact repeats. Equal values may be shown once. “Also recorded” adds a separate entry of the source.
Key:
[1] = cited from earlier work
CYP3A4 = conditions: ref Unpublished data in Eisai, cited from earlier work
[2] = test system: Japanese patients with relapsed or refractory B‐NHL; assay: Phase I study: safety, adverse events and DLT; type: in vivo, human
How it was run: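 Patients received 800 mg orally once in a 4-day cycle 0, then 800 mg BID in 28-day cycles; reduction to 600 then 400 mg BID permitted. AEs graded by CTCAE v4.03, with hematology, chemistry, urinalysis, vital signs, 12-lead ECG and LVEF by echo/MUGA. DLT assessed over cycles 0–1 in patients completing both with ≥75% cycle-1 compliance, or having DLT. Safety set: ≥1 dose.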

**Q.** With `CCN(c1cc(-c2ccc(CN3CCOCC3)cc2)cc(C(=O)NCc2c(C)cc(C)[nH]c2=O)c1C)C1CCOCC1` [Tazemetostat] as the compound, how does the “treatment‐related deaths” value ([1]; 99 patients) read?
**A.** no treatment‐related deaths

**Q.** And the “treatment‐related grade 3 or higher AE anemia” value ([1]; all 99 patients)?
**A.** 2%

**Q.** What about the “treatment‐related grade 3 or higher AE neutropenia” value ([1]; all 99 patients) of the same compound?
**A.** 3%

**Q.** And the “treatment‐related grade 3 or higher AE thrombocytopenia” value ([1]; all 99 patients)?
**A.** 3%

**Q.** And the “Treatment‐related SAEs” value ([1]; four of 99 patients)?
**A.** 4%

**Q.** What about the “effect on the activity of CYP3A4” value (CYP3A4; in vitro) of the same compound?
**A.** induce and inhibit

**Q.** What about the metabolizing enzyme (CYP3A4) of the same compound?
**A.** mainly metabolized by CYP3A4

**Q.** And the “Anemia, all TEAEs, Grade ≥3” value ([2]; 800 mg BID, n = 7)?
**A.** 1 (14.3) patients (%)

**Q.** And the “Anemia, all TEAEs, all grades” value ([2]; 800 mg BID, n = 7)?
**A.** 2 (28.6) patients (%)

**Q.** What about the “Anemia, treatment‐related TEAEs, Grade ≥3” value ([2]; 800 mg BID, n = 7) of the same compound?
**A.** 1 (14.3) patients (%)

**Q.** And the “Anemia, treatment‐related TEAEs, all grades” value ([2]; 800 mg BID, n = 7)?
**A.** 2 (28.6) patients (%)

**Q.** And the “Blood creatinine increased, all TEAEs, Grade ≥3” value ([2]; 800 mg BID, n = 7)?
**A.** 0 (0.0) patients (%)

**Q.** And the “Blood creatinine increased, all TEAEs, all grades” value ([2]; 800 mg BID, n = 7)?
**A.** 2 (28.6) patients (%)

**Q.** And the “Blood creatinine increased, treatment‐related TEAEs, Grade ≥3” value ([2]; 800 mg BID, n = 7)?
**A.** 0 (0.0) patients (%)

**Q.** And the “Blood creatinine increased, treatment‐related TEAEs, all grades” value ([2]; 800 mg BID, n = 7)?
**A.** 1 (14.3) patients (%)

**Q.** What about the “Constipation, all TEAEs, Grade ≥3” value ([2]; 800 mg BID, n = 7) of the same compound?
**A.** 0 (0.0) patients (%)

**Q.** And the “Constipation, all TEAEs, all grades” value ([2]; 800 mg BID, n = 7)?
**A.** 3 (42.9) patients (%)

**Q.** And the “Constipation, treatment‐related TEAEs, Grade ≥3” value ([2]; 800 mg BID, n = 7)?
**A.** 0 (0.0) patients (%)

**Q.** And the “Constipation, treatment‐related TEAEs, all grades” value ([2]; 800 mg BID, n = 7)?
**A.** 1 (14.3) patients (%)

**Q.** What about the “Dry eye, all TEAEs, Grade ≥3” value ([2]; 800 mg BID, n = 7) of the same compound?
**A.** 0 (0.0) patients (%)

**Q.** What about the “Dry eye, all TEAEs, all grades” value ([2]; 800 mg BID, n = 7) of the same compound?
**A.** 2 (28.6) patients (%)

**Q.** And the “Dry eye, treatment‐related TEAEs, Grade ≥3” value ([2]; 800 mg BID, n = 7)?
**A.** 0 (0.0) patients (%)

**Q.** What about the “Dry eye, treatment‐related TEAEs, all grades” value ([2]; 800 mg BID, n = 7) of the same compound?
**A.** 0 (0.0) patients (%)

**Q.** What about the “Dry skin, all TEAEs, Grade ≥3” value ([2]; 800 mg BID, n = 7) of the same compound?
**A.** 0 (0.0) patients (%)

**Q.** And the “Dry skin, all TEAEs, all grades” value ([2]; 800 mg BID, n = 7)?
**A.** 2 (28.6) patients (%)

**Q.** What about the “Dry skin, treatment‐related TEAEs, Grade ≥3” value ([2]; 800 mg BID, n = 7) of the same compound?
**A.** 0 (0.0) patients (%)

**Q.** And the “Dry skin, treatment‐related TEAEs, all grades” value ([2]; 800 mg BID, n = 7)?
**A.** 2 (28.6) patients (%)

**Q.** And the “Dysgeusia, all TEAEs, Grade ≥3” value ([2]; 800 mg BID, n = 7)?
**A.** 0 (0.0) patients (%)

**Q.** What about the “Dysgeusia, all TEAEs, all grades” value ([2]; 800 mg BID, n = 7) of the same compound?
**A.** 3 (42.9) patients (%)

**Q.** And the “Dysgeusia, treatment‐related TEAEs, Grade ≥3” value ([2]; 800 mg BID, n = 7)?
**A.** 0 (0.0) patients (%)

**Q.** What about the “Dysgeusia, treatment‐related TEAEs, all grades” value ([2]; 800 mg BID, n = 7) of the same compound?
**A.** 3 (42.9) patients (%)

**Q.** What about the “Fatigue, all TEAEs, Grade ≥3” value ([2]; 800 mg BID, n = 7) of the same compound?
**A.** 1 (14.3) patients (%)

**Q.** And the “Fatigue, all TEAEs, all grades” value ([2]; 800 mg BID, n = 7)?
**A.** 2 (28.6) patients (%)

**Q.** And the “Fatigue, treatment‐related TEAEs, Grade ≥3” value ([2]; 800 mg BID, n = 7)?
**A.** 1 (14.3) patients (%)

**Q.** And the “Fatigue, treatment‐related TEAEs, all grades” value ([2]; 800 mg BID, n = 7)?
**A.** 2 (28.6) patients (%)

**Q.** What about the “Insomnia, all TEAEs, Grade ≥3” value ([2]; 800 mg BID, n = 7) of the same compound?
**A.** 0 (0.0) patients (%)

**Q.** What about the “Insomnia, all TEAEs, all grades” value ([2]; 800 mg BID, n = 7) of the same compound?
**A.** 2 (28.6) patients (%)

**Q.** And the “Insomnia, treatment‐related TEAEs, Grade ≥3” value ([2]; 800 mg BID, n = 7)?
**A.** 0 (0.0) patients (%)

**Q.** And the “Insomnia, treatment‐related TEAEs, all grades” value ([2]; 800 mg BID, n = 7)?
**A.** 1 (14.3) patients (%)

**Q.** And the “Leukopenia, all TEAEs, Grade ≥3” value ([2]; 800 mg BID, n = 7)?
**A.** 1 (14.3) patients (%)

**Q.** What about the “Leukopenia, all TEAEs, all grades” value ([2]; 800 mg BID, n = 7) of the same compound?
**A.** 2 (28.6) patients (%)

**Q.** What about the “Leukopenia, treatment‐related TEAEs, Grade ≥3” value ([2]; 800 mg BID, n = 7) of the same compound?
**A.** 0 (0.0) patients (%)

**Q.** And the “Leukopenia, treatment‐related TEAEs, all grades” value ([2]; 800 mg BID, n = 7)?
**A.** 1 (14.3) patients (%)

**Q.** What about the “Muscle spasms, all TEAEs, Grade ≥3” value ([2]; 800 mg BID, n = 7) of the same compound?
**A.** 0 (0.0) patients (%)

**Q.** What about the “Muscle spasms, all TEAEs, all grades” value ([2]; 800 mg BID, n = 7) of the same compound?
**A.** 2 (28.6) patients (%)

**Q.** What about the “Muscle spasms, treatment‐related TEAEs, Grade ≥3” value ([2]; 800 mg BID, n = 7) of the same compound?
**A.** 0 (0.0) patients (%)

**Q.** What about the “Muscle spasms, treatment‐related TEAEs, all grades” value ([2]; 800 mg BID, n = 7) of the same compound?
**A.** 2 (28.6) patients (%)

**Q.** And the “Nasopharyngitis, all TEAEs, Grade ≥3” value ([2]; 800 mg BID, n = 7)?
**A.** 0 (0.0) patients (%)

**Q.** And the “Nasopharyngitis, all TEAEs, all grades” value ([2]; 800 mg BID, n = 7)?
**A.** 5 (71.4) patients (%)

**Q.** What about the “Nasopharyngitis, treatment‐related TEAEs, Grade ≥3” value ([2]; 800 mg BID, n = 7) of the same compound?
**A.** 0 (0.0) patients (%)

**Q.** What about the “Nasopharyngitis, treatment‐related TEAEs, all grades” value ([2]; 800 mg BID, n = 7) of the same compound?
**A.** 0 (0.0) patients (%)

**Q.** What about the “Neutropenia, all TEAEs, Grade ≥3” value ([2]; 800 mg BID, n = 7) of the same compound?
**A.** 1 (14.3) patients (%)

**Q.** And the “Neutropenia, all TEAEs, all grades” value ([2]; 800 mg BID, n = 7)?
**A.** 2 (28.6) patients (%)

**Q.** What about the “Neutropenia, treatment‐related TEAEs, Grade ≥3” value ([2]; 800 mg BID, n = 7) of the same compound?
**A.** 0 (0.0) patients (%)

**Q.** And the “Neutropenia, treatment‐related TEAEs, all grades” value ([2]; 800 mg BID, n = 7)?
**A.** 1 (14.3) patients (%)

**Q.** And the “Rash, all TEAEs, Grade ≥3” value ([2]; 800 mg BID, n = 7)?
**A.** 0 (0.0) patients (%)

**Q.** What about the “Rash, all TEAEs, all grades” value ([2]; 800 mg BID, n = 7) of the same compound?
**A.** 2 (28.6) patients (%)

**Q.** And the “Rash, treatment‐related TEAEs, Grade ≥3” value ([2]; 800 mg BID, n = 7)?
**A.** 0 (0.0) patients (%)

**Q.** And the “Rash, treatment‐related TEAEs, all grades” value ([2]; 800 mg BID, n = 7)?
**A.** 2 (28.6) patients (%)

**Q.** What about the “Stomatitis, all TEAEs, Grade ≥3” value ([2]; 800 mg BID, n = 7) of the same compound?
**A.** 0 (0.0) patients (%)

**Q.** And the “Stomatitis, all TEAEs, all grades” value ([2]; 800 mg BID, n = 7)?
**A.** 2 (28.6) patients (%)

**Q.** What about the “Stomatitis, treatment‐related TEAEs, Grade ≥3” value ([2]; 800 mg BID, n = 7) of the same compound?
**A.** 0 (0.0) patients (%)

**Q.** What about the “Stomatitis, treatment‐related TEAEs, all grades” value ([2]; 800 mg BID, n = 7) of the same compound?
**A.** 2 (28.6) patients (%)

**Q.** What about the “Thrombocytopenia, all TEAEs, Grade ≥3” value ([2]; 800 mg BID, n = 7) of the same compound?
**A.** 2 (28.6) patients (%)

**Q.** And the “Thrombocytopenia, all TEAEs, all grades” value ([2]; 800 mg BID, n = 7)?
**A.** 3 (42.9) patients (%)

**Q.** What about the “Thrombocytopenia, treatment‐related TEAEs, Grade ≥3” value ([2]; 800 mg BID, n = 7) of the same compound?
**A.** 2 (28.6) patients (%)

**Q.** And the “Thrombocytopenia, treatment‐related TEAEs, all grades” value ([2]; 800 mg BID, n = 7)?
**A.** 3 (42.9) patients (%)

**Q.** What about the “dose‐limiting toxicity (DLT)” value ([2]; cycles 0 and 1, six evaluable patients, 800 mg BID) of the same compound?
**A.** No DLTs; also recorded: did not observe any DLT

**Q.** And the AE anemia ([2]; n = 7)?
**A.** 29%

**Q.** And the AE constipation ([2]; n = 7)?
**A.** 42.9%

**Q.** And the AE dry skin ([2]; n = 7)?
**A.** 29%

**Q.** And the AE dysgeusia ([2]; n = 7)?
**A.** 42.9% and 43%
